Among all 360,000 compounds or so, about 5,400 (1.5%) were called active. For the sample, actives were picked, then their nearest neighbours and some compounds at random. Unmarked numbers belong to inactive results.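 How the source made its calls: active means inhibition above a per-plate cutoff, the mean inhibition of test compounds on that plate plus 3 SD (cut at about 49% in these data); inactive means the rest.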

Trace amine-associated receptor 1 (Homo sapiens), sequence (Q96RJ0 whole entry, looked up): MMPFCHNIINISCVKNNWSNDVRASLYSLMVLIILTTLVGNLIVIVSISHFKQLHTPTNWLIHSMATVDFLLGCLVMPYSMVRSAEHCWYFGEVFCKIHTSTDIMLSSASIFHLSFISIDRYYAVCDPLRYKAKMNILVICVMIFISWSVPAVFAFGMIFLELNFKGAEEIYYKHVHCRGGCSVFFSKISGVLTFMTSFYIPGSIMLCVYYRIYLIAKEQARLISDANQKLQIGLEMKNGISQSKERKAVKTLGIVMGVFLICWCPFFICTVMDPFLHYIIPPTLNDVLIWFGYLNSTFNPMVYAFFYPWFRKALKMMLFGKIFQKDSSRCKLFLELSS

The target of the test is Trace amine-associated receptor 1 (Homo sapiens) (UniProt Q96RJ0). Kind of test: human TAAR1 antagonists, primary screen, Fluo-8 calcium fluorescence, CHO RD-HGA16 cells (AID 624466).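 Further: 0% = DMSO plus EC80 beta-PEA response and 100% = DMSO alone without agonist.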 As to conditions: CHO RD-HGA16 TAAR1, Fluo-8 calcium fluorescence, antagonist; at 3 µM; stronger effect = higher value. In outline: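 Test system: CHO RD-HGA16 cells bearing hTAAR1 | Reagent: β-PEA, EC80 | Compound dosing: 3 µM, single point | Schedule: Dye loading 75 min at 37 °C, then 30 min room temperature | Signal: Calcium fluorescence with Fluo-8 | Evaluation: Percent inhibition of PEA-evoked calcium signal, max/basal emission ratio | Control set: DMSO-only wells and EC80 β-PEA-stimulated wells | Repeats: Singlicate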
For the compound `Cc1nn2c(NCCN(C)C)c3c(nc2c1-c1ccccc1)CCC3`, the inhibition is -32.4%.

On to `O=C(N/N=C/c1ccccn1)c1cccc(NC(=O)c2ccc(Cl)cc2)c1`, for which the inhibition is 56.6% (active).

In the case of `Cc1ccc(S(=O)(=O)N2[C@@H](Cc3ccccc3)CO[C@H]2CC(=O)OCc2ccccc2)cc1`, the inhibition is 22.8%.

`COc1ccc(NC(=O)[C@H](NC(=O)[C@@H]2Cc3ccccc3CN2)c2ccccc2)cc1`: the inhibition was -18%.

Consider `COc1ccc2sc(-c3ccc(S(C)(=O)=O)cc3)c(C#Cc3cncn3C)c2c1`, for which the inhibition was 47.9%.

With `Cc1cccc(C(=O)Nc2ccc3c(c2)C(=O)N(CC(C)C)C3=O)c1`, the inhibition is 16.9%.

For the compound `CCCCCCCCN1C(=O)[C@@H](CC(=O)NCCCC)C[C@@]2(C(=O)OC)C1=C[C@H](C(C)(C)C)O[C@@H]2C`, the inhibition was -28.5%.

Turning to `CCCn1nc(C(=O)Nc2ccc3nc(C)sc3c2)c2ccccc2c1=O`, the inhibition is -20.5%.

For the compound `COc1ccc(OC)c2[nH]c(=O)c(CCNC(=O)C(C)(C)C)cc12`, the inhibition was -17%.

In the case of `C/C=N/N(c1ccccc1)c1ccccc1`, the inhibition was -13.2%.

Consider `CC(C)(C)SCCNC(=O)c1cccc([N+](=O)[O-])c1`, for which the inhibition is -20.6%.

Turning to `O=C(NCCCn1ccnc1)c1cc2c(s1)CCCC2`, the inhibition is -26.6%.

In the case of `COc1cccc(N2CCN(C(=O)C3CCCN(S(=O)(=O)c4cnc[nH]4)C3)CC2)c1` (centres undefined), the inhibition is -6.44%.

For `Cc1ccc(-c2nc3c(Cl)cc(C(F)(F)F)cn3c2Cc2cccc(Cl)c2)cc1`, the inhibition was 3.71%.

As to `C[C@H](NC(=O)c1nc[nH]c1C(=O)N[C@@H](C)C(=O)OC(C)(C)C)C(=O)OC(C)(C)C`, the inhibition was 0.46%.

In the case of `O=C1/C(=C/c2cccs2)SC(=S)N1C1CCS(=O)(=O)C1` (centres undefined), the inhibition was -5.52%.

Take `COC(=O)c1c(-c2ccc(OC)cc2)c2c(c3c4cc(OC)ccc4n(S(=O)(=O)c4ccc(F)cc4)c13)C(=O)N(C)C2`: the inhibition was -12.2%.

Consider `COC(=O)c1cc2c(c3c4cc(F)ccc4n(S(=O)(=O)c4ccccc4)c13)C(=O)N(Cc1ccccc1OC)C2`, for which the inhibition was -0.96%.

`Cc1ccc(Cc2c(-c3ccc(Cl)cc3)nc3c4ccccc4ccn23)cc1`: the inhibition was -7.64%.

On to `COc1ccc(-c2ccc(CCC(=O)O)n2-c2ccc(O)cc2)cc1`, for which the inhibition was -5.35%.

On to `O=C(CN1C(=O)c2cccnc2Oc2ccc(Cl)cc21)NCCc1ccccc1`, for which the inhibition is 12.2%.

In the case of `CCC(C(=O)OCC(=O)Nc1ccccc1-c1ccccc1)c1ccccc1` (centres undefined), the inhibition was 36.7%.

With `COc1ccc(N(CC(=O)N/N=C/c2cccc3c2OCCO3)S(=O)(=O)c2ccc(NC(C)=O)cc2)cc1`, the inhibition was 29.3%.

On to `CSc1ccc(Oc2cccc3c2S(=O)(=O)N([C@H](C)c2ccccc2)C[C@@H](COCc2ccccc2)O3)cc1C`, for which the inhibition was 5.23%.

As to `Cc1cc(C)c([N+](=O)[O-])cc1-c1ccc(/C=N/NC(=O)c2nonc2N)o1`, the inhibition is 52% (active).

`Fc1ccc2[nH]c3c(N4CCSCC4)ncnc3c2c1`: the inhibition was 64.4% (active).

Regarding `CC(C)(C)S(=O)N1Cc2cc(C(=O)NCCCN3CCOCC3)nc(-c3cccc(-c4cc5ccccc5o4)c3)c2[C@H]1CCO` (some centres undefined), the inhibition was 8.67%.

For `C[C@@H]1CC2=C(C(=O)OC(C)(C)O2)[C@@H](C2CC2)O1`, the inhibition was -2.56%.

Take `C[N+](C)(C)CCNC(=O)c1cc[n+](Cc2ccccc2)c(/C=N/O)c1`: the inhibition is 5.47%.

Turning to `Nc1[nH]c(C(=O)c2ccccc2)c(-c2ccncc2)c1C(=O)NCc1cccc2ccccc12`, the inhibition was 36.1%.

As for `CC(C)CNC(=S)Nc1ccc(F)cc1`, the inhibition was 5.98%.

Take `CC(C)(C)OC(=O)CNC(=O)c1[nH]cnc1C(=O)N[C@@H](Cc1ccccc1)C(=O)OCc1ccccc1`: the inhibition is 51.3% (active).

Regarding `CCN1C(=O)C(CC(=O)Nc2cc(C)ccc2C)SC1=Nc1ccc(S(N)(=O)=O)cc1` (centres undefined), the inhibition was 6.51%.

Regarding `COc1ccc(N2CCN(C(=O)c3ccc(N4CCCCS4(=O)=O)cc3)CC2)cc1`, the inhibition is -21.9%.

Turning to `C[C@H]1CN([C@@H](C)CO)C(=O)CCCn2nncc2CO[C@@H]1CN(C)C(=O)Nc1ccc(N2CCN(C)CC2)cc1`, the inhibition was 5.42%.

Turning to `CS(=O)(=O)Nc1cccc(C2=NN(C(=O)c3cccc(F)c3)C(c3cccs3)C2)c1` (centres undefined), the inhibition was 62.3% (active).

Turning to `COC(=O)[C@]12CCCCC=C1N(Cc1ccc3c(c1)OCO3)C(=O)[C@H](CC(=O)NCc1cccs1)C2`, the inhibition is 21.1%.

Take `COc1ccc(-c2cc(C(F)(F)F)nc(SCCC(=O)NCc3ccco3)n2)cc1`: the inhibition is -2.48%.

Turning to `CSc1nc(-c2ccccc2)nc(C(Cl)Cl)n1`, the inhibition was 58.9% (active).

As to `C[C@H](NC(=O)c1nc[nH]c1C(=O)NCC(=O)OC(C)(C)C)C(=O)OCc1ccccc1`, the inhibition was 60.9% (active).

With `CCOC(=O)C1(C)CCCN(C(=O)c2ccc(N(C)C)cc2)C1` (centres undefined), the inhibition was -13.8%.

Regarding `COc1ccc(C(C(=O)NCc2ccccc2)N(Cc2cccs2)C(=O)c2cnccn2)cc1` (centres undefined), the inhibition was 53.3% (active).

Take `CCOC(=O)N(Cc1ccccc1)C1CC1`: the inhibition was 2.44%.

Take `CCOc1ccc(N(CC(=O)OC)S(=O)(=O)c2c(C)noc2C)cc1`: the inhibition was 1.95%.

Turning to `COc1ccc(C(=O)OCC(=O)c2ccc(C)c(S(=O)(=O)N3CCOCC3)c2)cc1OC`, the inhibition was 47.7%.

Take `COc1ccc(CC(N)c2csc(NC(=O)NC(c3ccccc3)c3ccccc3)n2)cc1` (centres undefined): the inhibition is 12.4%.

On to `COc1ccc(C(=O)Nc2ccccc2C(=O)N/N=C/c2ccc(O)c(OC)c2)cc1`, for which the inhibition is 62.8% (active).

With `CC(=O)c1c(C)[nH]c(C(=O)COC(=O)c2cccs2)c1C`, the inhibition is 36%.

In the case of `CCCCCCc1cc2cc(-c3nnc(-c4cccc(OC)c4)o3)c(=O)oc2cc1O`, the inhibition was 15.5%.

For the compound `Nc1nnc(SCC(=O)Nc2ccc3nc(SCC(=O)Nc4ccccc4)sc3c2)s1`, the inhibition is 48.9% (active).

For `Cc1ccsc1C(=O)NNC(=O)COc1ccc(Br)cc1`, the inhibition is -10.4%.

On to `CC(=O)c1ccc(N2CCN(C(=O)c3ccc4nc[nH]c4c3)CC2)cc1`, for which the inhibition is -29.8%.

In the case of `COc1ccc(NC(=O)C2=CC(c3ccc(OC)c(OC)c3)=NS(=O)(=O)N2C)cc1`, the inhibition was 52.3% (active).

Turning to `Cc1c(CNCCc2ccccc2)c(C(=O)O)c(C)n1-c1ccccc1`, the inhibition was 65.9% (active).

For `COc1ccc(CNC(=O)C(c2ccc(O)cc2)N(Cc2ccco2)C(=O)c2snc(C(N)=O)c2N)cc1` (centres undefined), the inhibition is 65% (active).

On to `COc1cc(OC)c(N2CC(C(=O)Nc3cc(Cl)ccc3N3CCOCC3)CC2=O)cc1Cl` (centres undefined), for which the inhibition is 6.19%.

For the compound `CC(C)C[C@H](NC(=O)CC1CCCC1)C(=O)N1CCC[C@H]1C(=O)NCc1ccccc1`, the inhibition is -24.5%.

For `COC(=O)Cc1nnn2c1[C@H](C)[C@@H](OC)c1cc(Br)ccc1-2`, the inhibition was 1.99%.

As to `O=C1C(Cl)=C(Oc2ccccc2)C(=O)c2ccccc21`, the inhibition was 50.9% (active).

`O=C(NC1CCCC1)C1c2ccccc2OCC(=O)N1CC(F)(F)F` (centres undefined): the inhibition is 4.73%.

Consider `COc1ccc(C(C(=O)Nc2c(C)cccc2C)N2CCN(c3ccc(C)cc3)CC2)cc1` (centres undefined), for which the inhibition was -16.4%.

Turning to `O=C(Nc1ccccc1)C1CC(=O)n2c(nc3ccccc32)N1` (centres undefined), the inhibition is -8.36%.

As to `O=C(Cc1ccccc1)Nc1cccc(C(=O)N/N=C/c2ccco2)c1`, the inhibition was 7.95%.

`CCCC[C@@H]1CN=C(N)N1CCc1cc(C(F)(F)F)cc(C(F)(F)F)c1`: the inhibition is 0.75%.

`CN(Cc1ccccc1)C(=O)COC(=O)c1ccccc1Nc1ccccc1`: the inhibition was 22.9%.

In the case of `Cc1ccc(CNC(=O)CCS(=O)(=O)c2ccc3c(c2)CC(C)N3C(=O)C2CC2)o1` (centres undefined), the inhibition is -23.9%.

As to `O=C(NCCN1C(=O)S/C(=C\c2cccnc2)C1=O)c1ccc(S(=O)(=O)N2CCCC2)cc1`, the inhibition is 49.1% (active).

With `NNC(=O)CNC(c1ccccc1)c1cc(Cl)ccc1NC(=O)c1ccccc1` (centres undefined), the inhibition was 80% (active).

Consider `COc1ccccc1N1CCN(C(=O)c2cn(-c3ccccc3)nc2-c2cccnc2)CC1`, for which the inhibition is 22.2%.

On to `Cc1cccn2cc(-c3cccc(S(=O)(=O)N4CCCCC4)c3)nc12`, for which the inhibition was -29.1%.

Regarding `O=C(Nc1ccccc1)c1ccc2nsnc2c1`, the inhibition was -3.37%.

For the compound `CC(C)C[C@@H](COCc1ccc(Cl)cc1)N1CCN(C(=O)c2ccc(Cl)cc2Cl)CCC1=O`, the inhibition is 15.1%.

With `Cc1cc(/C=N/NC(N)=O)c(C)n1C1CCCCC1`, the inhibition was -23.7%.

For the compound `COC(=O)[C@]12C[C@H](CC(=O)NCc3ccc(C)o3)C(=O)N(CCC3=CCCCC3)C1=C[C@H](C(C)(C)C)O[C@@H]2C`, the inhibition is -24.7%.

For the compound `CCCCCc1c(Cc2ccccc2)ncn1CCc1ccccc1OC`, the inhibition is 66.2% (active).

`CCCCC(=O)NNC(=S)NC(=O)C(c1ccccc1)c1ccccc1`: the inhibition is 106% (active).

`Nc1nonc1-n1nnc(C(=O)N/N=C/C2CCCCC2)c1-c1ccccc1`: the inhibition was -20.6%.

Consider `Cc1ccccc1CN1CCC(C(=O)Nc2ccc(Oc3cccnc3)cc2)CC1`, for which the inhibition is -4.26%.

As for `c1ccc(Cn2nnc3c(NCC4CC4)ncnc32)cc1`, the inhibition was -5.34%.

Take `NC(=O)C1CCN(C(=O)c2ccc(F)c(S(=O)(=O)N3CCOCC3)c2)CC1`: the inhibition is 6.75%.

Consider `CCCNC(=O)C1(C)CCN(Cc2csc(-c3ccc(Cl)cc3)n2)C1` (centres undefined), for which the inhibition is -5.66%.

For `Cc1ccc(C)c(-c2nnc(NC(=O)CS(=O)(=O)c3ccccc3)o2)c1`, the inhibition is -13.2%.

On to `CC1(C)OC(=O)C2=C(C[C@@H](C3CCCCC3)O[C@@H]2c2ccc(Cl)cc2)O1`, for which the inhibition was -31%.

As for `COc1cccc(C=CC(=O)C=CC=Cc2ccccc2)c1`, the inhibition was -24.3%.

(Values after PubChem BioAssay AID624466 (The Scripps Research Institute Molecular Screening Center, 2012).)
